IC50 data for 96 molecules are collected here from PubChem BioAssay AID617 (SRMLSC, 2007).

pIC50: −log10 of the molar value. A value given as a limit tells only on which side of the number the result lay.

The test system of the assay is E. coli BW25113 ΔtolC growth inhibition, OD615. Description: E. coli ΔtolC antibacterial growth inhibition – strain BW25113 ΔtolC::kan, dose response (AID 617). The essentials: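 System – E. coli BW25113 ΔtolC::kan bacteria · Input – inoculum from 1:1000-diluted 1.5 h subculture · Buffer or medium – LB plus kanamycin · Compound – serial dilution series of compound · Timing – bacterial growth with compound for 20 h, 37 °C · Measured by – OD615 · Read-out basis – growth-inhibition IC50 from four-parameter logistic curve, bounds set to 0% and 100% · Benchmarks – chloramphenicol 30 µM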
Regarding `CCCCC(CC)CNC(=O)c1[nH]c(C)c(C(C)=O)c1C` (stereo unspecified), the pIC50 is 5.89.

Consider `O=C(O)CCC(=O)N1CCc2cc(S(=O)(=O)N3CCC(Cc4ccccc4)CC3)ccc21`, for which the pIC50 was 5.97.

On to `COc1cccc(-c2csc(N3CCN(C(=O)C4CCCCC4)CC3)n2)c1`, for which the pIC50 was 4.78.

As to `O=c1c(-c2nc3ccccc3o2)c2oc3ccccc3n2c2ccccc12`, the pIC50 was 4.75.

Take `N#Cc1c(NC(=O)CSc2n[nH]c(Cc3ccccc3)n2)oc(-c2ccccc2)c1-c1ccccc1`: the pIC50 is 5.13.

With `CCOC(=O)c1cnc(-n2nc(C)cc2C)nc1NC(C)c1ccccc1` (stereo unspecified), the pIC50 was 5.56.

Regarding `COc1ccc(NC(=O)N2CCCC(c3nc(-c4ccc(C(C)C)cc4)no3)C2)cc1` (stereo unspecified), the pIC50 was 4.77.

As for `Cc1oc2c(CN3CCOCC3)c(O)ccc2c(=O)c1-c1ccc(Br)cc1`, the pIC50 was 5.55.

As to `CCOC(=O)Cc1c(C)nc2c(-c3ccc(Cl)cc3)c[nH]n2c1=O`, the pIC50 was 5.68.

As to `CCn1cc(C(=O)Nc2nncs2)c(=O)c2cc(F)c(N3CCN(C(=O)c4ccco4)CC3)cc21`, the pIC50 was 6.72.

As to `Cn1ncc(C#N)c1/N=C/N(Cc1ccccc1)Cc1ccccc1`, the pIC50 is 5.12.

For `CCN(CC)c1ccc(-c2nn3c(-c4n[nH]c5c4CCC5)nnc3s2)cc1`, the pIC50 is 4.68.

Turning to `Cc1ccc(O)c(C(=O)CC(=O)c2cccc(F)c2)c1`, the pIC50 is 4.93.

Consider `Cc1cccc2cc(CN(Cc3ccco3)C(=O)NC3CCCCC3)c(=O)[nH]c12`, for which the pIC50 was 4.83.

With `Cc1ccc(C2C(S(C)(=O)=O)=C(O)C(=O)N2c2ccccc2)cc1` (stereo unspecified) (tested in a mixture with another compound), the pIC50 is 5.32.

Consider `CCOC(=O)c1c(-c2ccccc2)nnn1-c1nc(OCC)nc(N2CCCCC2)n1`, for which the pIC50 is 4.68.

Regarding `COc1ccc(-c2cc(C(=O)N3CC4(C)CC3CC(C)(C)C4)no2)cc1OC` (stereo unspecified), the pIC50 was 4.85.

On to `CCOC(=O)C1C(=O)C=C(c2ccc(OC)cc2)CC1c1ccco1` (stereo unspecified), for which the pIC50 is 4.94.

As to `CCC(C)(C)n1nnnc1C(c1cc2ccc(C)cc2[nH]c1=O)N(Cc1cccnc1)Cc1ccco1` (stereo unspecified), the pIC50 is 4.82.

Turning to `N#Cc1nc(Cc2cccc3ccccc23)oc1NCCCn1ccnc1`, the pIC50 was 4.62.

In the case of `CCc1cc(/C(Cc2ccc3ccccc3n2)=N\O)c(O)cc1O`, the pIC50 is 5.08.

As to `CCn1c(SCC(=O)Nc2nc(-c3ccccc3)cs2)nnc1-c1ccccc1O`, the pIC50 is 5.17.

Take `N=c1c2c(n(Cc3ccc(Cl)cc3Cl)c3c1CCC3)CCCC2`: the pIC50 was 5.21.

For the molecule `COc1ccccc1-c1cc(C(=O)NC(C)c2ccccc2)no1` (stereo unspecified), the negative logarithm of the IC50 (pIC50) was 4.42.

On to `COc1ccccc1-c1nnc(SC/C(O)=C(\C#N)c2nc3ccccc3[nH]2)n1C1CCCCC1`, for which the pIC50 is 4.99.

Turning to `CC1CCN(c2oc(-c3ccccc3F)nc2C#N)CC1`, the pIC50 was 4.72.

As to `N#Cc1nc(Cc2ccccc2)oc1NCc1ccccc1Cl`, the pIC50 was 5.32.

`CCNc1nc(NC(C)C)nc(N(C#N)Cc2ccccc2)n1`: the pIC50 is 4.74.

Consider `Cc1ccc2c(c1)c(C)c(C)n2CC(O)Cn1nc(C)c(Br)c1C` (stereo unspecified), for which the pIC50 was 4.93.

On to `COC(=O)c1ccc(NC(=O)CN2CCN(c3cccc(Cl)c3)CC2)cc1`, for which the pIC50 is 4.66.

Consider `O=C(CC1CCCCC1)c1c(O)c2ccccc2oc1=O`, for which the pIC50 is 5.76.

As for `COc1ccc(-c2[nH]ncc2-c2ccc3c(c2)OCCO3)c(O)c1`, the pIC50 was 4.80.

Regarding `Clc1cccc(NCc2nnc(SCc3ccccc3)o2)c1`, the pIC50 was 5.02.

In the case of `CCCCN(CCCC)C(=O)CSc1nnc(-c2cc(OC)c(OC)c(OC)c2)o1`, the pIC50 is 4.56.

Take `O=C(c1ccccc1CCc1ccccc1)N1CCN(c2ccccn2)CC1`: the pIC50 is 5.08.

Take `Oc1c(C(c2cccs2)N2CCN(c3cccc(Cl)c3)CC2)sc2ncnn12` (stereo unspecified): the negative-log IC50 (pIC50) is 4.86.

On to `Cc1cc(C)c(C#N)c(N2CCN(CCOc3ccc(Cl)cc3)CC2)n1`, for which the pIC50 is 4.98.

In the case of `COc1ccc2nc(NC(=O)C3CCCN(S(=O)(=O)c4cccs4)C3)sc2c1` (stereo unspecified), the pIC50 is 4.58.

`Cc1ccc(C(C(=O)NC2CCCC2)N(Cc2cccs2)C(=O)CNC(=O)c2cccs2)o1` (stereo unspecified): the pIC50 was 4.65.

As for `C/C(CCc1oc2ccccc2c1-c1ccc(C)o1)=N/O`, the pIC50 is 4.85.

`COC(=O)c1ccccc1NC(=O)c1ccc2c(c1)OCCO2`: the pIC50 was 4.66.

Consider `Cc1ccc(C)n1-n1cnc2sc(-c3ccccc3)cc2c1=O`, for which the pIC50 was 5.15.

`CCOC(=O)c1c(NC(=O)C(F)(OC)C(F)(F)F)sc(C(=O)N2CCCCC2)c1C` (stereo unspecified): the pIC50 was 4.61.

For `COc1cc(Cc2cnc(N)nc2N)cc(OC)c1OC`, the pIC50 is 6.47.

Consider `CCCn1nnc(NC(=O)COc2ccc(C3CCCCC3)cc2)n1`, for which the pIC50 is 5.03.

Turning to `CN(c1ccccc1)S(=O)(=O)c1ccc(C(=O)Nc2nnc(-c3ccc(F)cc3)o2)cc1`, the pIC50 was 6.68.

On to `Cc1ccc2oc(=O)n(Cc3ccccc3OC(C)C)c2c1`, for which the pIC50 is 5.05.

As to `CCOC(=O)c1cccc(NC(=O)c2cc3sccc3n2C)c1`, the pIC50 is 5.01.

Consider `Nc1c(C(=O)NCCc2ccccc2)c2nc3ccccc3nc2n1CCN1CCOCC1`, for which the pIC50 is 4.91.

As for `CCOc1ccccc1C(=O)NC(C(=O)OCC(=O)Nc1nnc(-c2ccccc2)o1)C(C)C` (stereo unspecified), the pIC50 is 5.11.

For the molecule `CCc1ccccc1NS(=O)(=O)c1ccc2[nH]cc(C(=O)NCc3ccco3)c(=O)c2c1`, the pIC50 was 4.66.

`C=C(C)COc1ccc(-c2[nH]ncc2Oc2cccc(OC)c2)c(O)c1`: the pIC50 was 5.22.

Regarding `Cc1ccccc1C1=NCC(=O)N(CC(=O)NCc2ccco2)c2sc3c(c21)CCCC3`, the pIC50 was 4.54.

Take `O=C(Nc1cccc(-c2nnc(-c3ccccc3)o2)c1)c1ccc(Br)o1`: the pIC50 was 5.24.

Regarding `N#C/C(=C\c1cccs1)Sc1nc2ccccc2s1`, the pIC50 was 5.04.

Regarding `CC(C)(C)c1ccc(C(=O)CCCSC2=C(C#N)C(c3ccco3)C3=C(CCCC3=O)N2)cc1` (stereo unspecified), the pIC50 is 5.75.

Regarding `Cc1ccc(NC(=O)CN(C)S(=O)(=O)c2cccc3nsnc23)cc1Cl`, the pIC50 was 4.75.

On to `COc1ccccc1Cc1nc(-c2ccc(Br)o2)no1`, for which the pIC50 was 4.70.

As for `CCCCn1c(=O)n(Cc2cccc(F)c2)c(=O)c2c1ncn2Cc1ccco1`, the pIC50 was 4.83.

On to `Brc1cccc(C2CC(c3ccccc3)n3nnnc3N2)c1` (stereo unspecified), for which the pIC50 is 4.62.

For `CC1=C(C#N)c2nc(N)c(C#N)c(C)c2/C1=C\c1ccccc1`, the negative logarithm of the IC50 (pIC50) is 5.52.

As for `CCN(CCNC(=O)C1CCN(Cc2nc(-c3cccc(Cl)c3)oc2C)CC1)c1ccccc1`, the pIC50 is 5.09.

For the molecule `O=C1CN(C(=O)c2ccc(Br)o2)C(c2ccccc2)c2cc(Cl)ccc2N1` (stereo unspecified), the pIC50 was 4.81.

Regarding `Cc1cc(C2N=C(N)Nc3nc4ccccc4n32)c(C)n1-c1ccccc1Cl` (stereo unspecified), the pIC50 is 5.17.

As to `O=C(COc1ccc2ccccc2c1Br)N1CCN(c2ccccn2)CC1`, the pIC50 was 4.98.

For `Cc1cccc(Cn2c(=O)c3c(nc4n3CCCN4Cc3ccccc3)n(C)c2=O)c1`, the pIC50 was 4.70.

`O=C1CC(O)(C(F)(F)F)Oc2c1ccc1ccccc21` (stereo unspecified): the pIC50 is 5.92.

As to `CCN(c1cccc(C(F)(F)F)c1)S(=O)(=O)c1ccc2c(c1)CCN2C(=O)C1CC1`, the pIC50 is 4.29.

Turning to `CC(C)(C)c1[nH]nc2c1C(Cc1ccccc1)C(C#N)=C(N)O2` (stereo unspecified), the pIC50 is 4.50.

In the case of `O=C(NC1CCCC1)c1sc(=S)n2c1[nH]c(=O)c1ccccc12`, the pIC50 is 6.25.

`Clc1ccc(OCc2nn3c(C4CCCCC4)nnc3s2)cc1`: the pIC50 was 5.01.

As for `CCCCc1c(C)nn(-c2nnc3c4ccccc4n(CC)c3n2)c1C`, the pIC50 was 5.75.

Regarding `Cc1cc(C)c(C#N)c(SCS(=O)c2ccc(C(C)(C)C)cc2)n1` (stereo unspecified), the pIC50 was 4.40.

Consider `COc1cc2c(C#N)c(N3CCc4ccccc4C3)nc(N)c2c(N)n1`, for which the pIC50 is 4.63.

As for `Cc1ccc(S(=O)(=O)N(Cc2ccc(F)cc2)Cc2ccco2)cc1`, the pIC50 was 5.15.

Turning to `Cc1ccc(-c2noc(CCC(=O)N3CCCc4ccccc43)n2)cc1`, the pIC50 was 4.89.

Regarding `C=C(C)C1CCC(C)=C1COC(=O)Nc1ccccc1` (stereo unspecified), the pIC50 was 4.91.

Take `CCc1nc2sc3ccccc3c(=O)c2c(=O)n1Cc1ccco1`: the pIC50 is 4.77.

With `COC(=O)c1sccc1NC(=O)c1csc(C)c1`, the pIC50 is 4.64.

Regarding `CC1=C(C(=O)OC2CCCCCC2)C(c2ccc(C)o2)C2=C(CCCC2=O)N1` (stereo unspecified), the pIC50 is 5.20.

In the case of `C#CCSc1nnc(-c2cccc3ccccc23)o1`, the pIC50 was 4.91.

On to `O=C1Nc2ccccc2C12OCC(COc1ccc(Cl)cc1)O2` (stereo unspecified), for which the pIC50 was 4.76.

Turning to `COc1cccc(C(=O)Nc2nnc(-c3cccs3)o2)c1`, the pIC50 is 5.41.

`CCOC(=O)c1[nH]c2ccc(F)cc2c1NC(=O)CN1CCN(C/C=C/c2ccccc2)CC1`: the pIC50 is 4.83.

As for `CCN1/C(=C(\O)c2ccccc2)C(=O)c2ccccc2S1(=O)=O`, the pIC50 is 5.34.

Regarding `CCn1c(N2CCN(C(=O)C34CC5CC(CC(C5)C3)C4)CC2)nc2ccccc21`, the pIC50 is 4.76.

As for `O=C(CCn1c(=O)oc2ccccc21)N1CCN(C(c2ccccc2)c2ccccc2)CC1`, the pIC50 is 4.54.

In the case of `COC(=O)c1ccc(Oc2nc(N3CCCCC3)nc(N3CCOCC3)n2)cc1`, the pIC50 is 4.69.

On to `CCCc1[nH]nc2c1C(c1ccc(OC)c(CSC3=NCCS3)c1)C(C#N)=C(N)O2` (stereo unspecified), for which the pIC50 is 4.16.

As for `CCCCCCn1c2c(c(=N)c3c1CCC3)CCC2`, the pIC50 was 4.99.

As to `O=S(=O)(NC1CCCC1)c1ccc(S(=O)(=O)N(Cc2cccs2)CC2CCCO2)cc1` (stereo unspecified), the pIC50 is 4.68.

As to `CCCn1c(CN(Cc2ccccc2)Cc2ccccc2)nc2c1c(=O)n(C)c(=O)n2C`, the pIC50 was 5.14.

For the molecule `O=C(c1cc2ccccc2o1)N1CCN(c2ccccc2Cl)CC1`, the pIC50 is 5.00.

Take `COc1c(N2CCNC(C)C2)c(F)cc2c(=O)c(C(=O)O)cn(C3CC3)c12` (stereo unspecified): the pIC50 was above 6.70.

Regarding `O=C(Cc1ccc(Br)cc1)c1ccc(O)cc1O`, the pIC50 was 5.14.

As for `Cc1csc(NC(=O)CSc2ncnc3c2cnn3-c2ccccc2Cl)n1`, the pIC50 is 4.78.

A word on the pIC50: it is the IC50 on a negative log10 scale, so that one unit is a factor of ten.
